Reference: PMC9089800 (RSC Advances, 2018)
Like-named read-outs stand apart in the source and are kept apart here.

Tests used:
[1] = tested on: MCF7; experiment: MTT growth inhibition / cytotoxicity assay, MCF7; format: cell-based, human
[2] = tested on: MDA-MB-231; experiment: MTT growth inhibition / cytotoxicity assay, MDA-MB-231; format: cell-based, human
[3] = tested on: MCF7 cells; experiment: Immunostaining; format: cell-based, human; settings: IC50 concentration, 12 hours
In short: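 Cells grown overnight as a monolayer on coverslips, then exposed to test compound for 12 h. Fixed in 3.7% formaldehyde for 20 min at room temperature in the dark. Permeabilised with 0.5% Tween-20 for 30 min, then blocked with 3% BSA. Stained 1 h with anti-α-tubulin, then 1 h with Alexa Fluor 594 secondary. DNA counterstained with Hoechst; mounted in DABCO/glycerol.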

[4] = tested on: MCF7 cells; experiment: DNA fragmentation assay; format: cell-based, human; settings: MCF7, 24 h; 30 μM of 9, 20 μM of 10
[5] = tested on: caspase 9; experiment: Western blot for apoptotic pathway; format: cell-based, human; settings: MCF7, 24 h; 30 μM of 9, 20 μM of 10
In short: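 MCF7 cells exposed 24 h to DMSO vehicle or test compound. Lysed 20 min on ice in Tris pH 7.4/EDTA/NaCl/NaF/orthovanadate/0.5% Triton X-100, then cleared at 16000 × g at 4 °C. Protein quantified by Bradford; samples boiled in Laemmli buffer. SDS-PAGE, PVDF transfer, 3% milk/TBST block. Anti-caspase 9 overnight at 4 °C; HRP secondary; chemiluminescent detection.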

[6] = tested on: MCF10A; experiment: cells; format: cell-based; settings: 48 h; for IC50: Homo sapiens, MCF-10A, read-out: IC50 in μM MCF10A
[7] = tested on: MCF7 cells; experiment: Cell cycle analysis by FACS; format: cell-based, human; settings: MCF7, 24 h; 30 μM of 9, 20 μM of 10
In short: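 Cells seeded a day before; treated 24 h with test compound or DMSO vehicle (final DMSO <0.02%). Cells trypsinised, pelleted at 4 °C, fixed overnight at 4 °C in chilled 95% ethanol, and PBS-washed. Stained with propidium iodide plus RNase in PBS/2 mM MgCl2 for 20 min at 37 °C, then acquired by flow cytometry. Three repeats; mean sub-G1 population plotted.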

[8] = Homo sapiens, MCF7, 48 h, read-out: IC50 in μM MCF7, MTT, 48 h, 0–100 μM
[9] = read-out: IC50 in μM MCF7, MTT, 48 h, 0–100 μM

With C=C1[C@@H]2[C@H]3OC(=O)C(=C)[C@@H]3CCC(=C)[C@@H]2C[C@@H]1O [Compound 2, Zaluzanin C] the IC50 [1, 8] was greater than 100 µM, the “IC50 in μM MCF7” value ([1]; MTT, 48 h, 0–100 μM) was “inactive” and the “IC50 in μM MDA-MB-231” value ([2]; 48 h, 0–100 μM) was “inactive”.

For C=C1[C@@H]2[C@H]3OC(=O)[C@@H](CN[C@H](C)c4cccc5ccccc45)[C@@H]3CCC(=C)[C@@H]2C[C@@H]1OC(C)=O [Compound 9, (3R,3aS,6aR,8S,9aR,9bS)-6,9-Dimethylene-3-((((R)-1-(naphthalen-1-yl)ethyl)amino)methyl)-2-oxododecahydroazuleno[4,5-b]furan-8-yl acetate], the IC50 [1, 8] was less than 50 µM, the IC50 [1, 9] was 30 ± 0.7 µM and the “DNA fragmentation by Hoechst staining, tubulin morphology” value [3] was “fragmented DNA”. The “fragmentation of genomic DNA (ladder on agarose gel)” value [4] was “substantial fragmented DNA ladder”, the “apoptotic pathway (caspase 9 immunoblot)” value [5] was “cleavage of caspase 9” and the IC50 [6] was 42 ± 4.1 µM. For the same compound, the “cytotoxic effect on normal breast epithelial MCF10A cells (in words)” value ([6]; MTT) was “potent cytotoxic effect” and the “apoptotic (sub-G1) population” value [7] was “significantly increased the apoptotic populations”.

C=C1[C@@H]2[C@H]3OC(=O)[C@@H](CN4CCC(O)CC4)[C@@H]3CCC(=C)[C@@H]2C[C@@H]1O [Compound 14, (3R,3aS,6aR,8S,9aR,9bS)-8-Hydroxy-3-((4-hydroxypiperidin-1-yl)methyl)-6,9-di-methylenedecahydroazuleno[4,5-b]furan-2(3H)-one] showed an IC50 [1, 8] of less than 50 µM, an IC50 [1, 9] of 40 ± 2.16 µM and an IC50 ([2]; read-out: IC50 in μM MDA-MB-231, 48 h, 0–100 μM) of 25 ± 2.3 µM. The IC50 [6] was greater than 50 µM and the “apoptotic (sub-G1) population” value [7] was “induced apoptosis to a lesser extent”.
